Results on five compounds are retold here after ChEMBL document CHEMBL4229514, “Synthesis and biological evaluation of novel benzofuroxan-based pyrrolidine hydroxamates as matrix metalloproteinase inhibitors with nitric oxide releasing activity” (Bioorg Med Chem, 2018).

Calls of active or inactive are those of the source. No cut-off for these calls is given here. Some results are limits rather than exact numbers.

One data set deals with HUVEC. The data set is described as follows: Anti-angiogenic activity against HUVEC assessed as reduction in tube formation at 1 uM after 8 hrs by inverted microscopic method. The data set is classed as functional, cell-based. The conditions noted are these: Homo sapiens. The procedure, abridged:
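Matrigel-coated wells gelled 30 min at 37 °C, 5% CO₂; 1×10⁵ HUVECs per well seeded in growth medium together with compound at 1 μM, vehicle control included. Incubated 8 h at 37 °C, 5% CO₂; capillary-like tube networks imaged under inverted microscope and quantified.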

In another data set the test system is A549. The data set is described as follows: Antiproliferative activity against human A549 cells after 48 hrs by MTT assay. The data set is classed as functional, cell-based. The conditions noted are these: A549, 48 h. An outline of the steps: (§1)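 Cells grown in RPMI1640 with 10% FBS at 37 °C, 5% CO₂; plated 5000 per well, 4 h attachment, then exposed to a range of compound concentrations for 48 h. 0.5% MTT added for 4 h, formazan dissolved in DMSO, absorbance read at 570 nm.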

The nature of data set [1]: Cytotoxicity against HUVEC after 48 hrs by MTT assay. The conditions noted are these: human, HUVEC cells. The data set is classed as cell-based. The procedure, abridged: as §1
Data set [2] addresses Matrix metalloproteinase-9 (Homo sapiens, UniProt P14780). Put plainly: Inhibition of recombinant human MMP9 (Phe107 to Pro449 residues) expressed in Escherichia coli preincubated for 45 mins followed by […] substrate addition by fluorescence assay. An outline of the steps: (§2)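 Fluorometric kit assay: enzyme added to assay buffer equilibrated to 37 °C, then inhibitor (NNGH as kit control) added and preincubated 45 min at 37 °C; fluorogenic substrate added to start reaction; fluorescence read at Ex/Em 328/420 nm.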

Data set [3] deals with HeLa. The data set is described as follows: Anti-invasive activity against human HeLa cells at 1 uM after 24 hrs using crystal violet staining by inverted microscopic based transwell chamber assay. It is filed as functional, cell-based. The procedure, abridged:
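Transwell chambers, 8 μm pore, upper side precoated with Matrigel. 1×10⁵ HeLa cells seeded with compound (1 μM) in RPMI1640 with 1% FBS; lower chamber 10% FBS as chemoattractant. After 24 h at 37 °C, non-invaded cells swabbed off; membranes methanol-fixed 10 min, stained 0.5% crystal violet, counted microscopically.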

Data set [4] deals with HeLa. Put plainly: Antiproliferative activity against human HeLa cells after 48 hrs by MTT assay. It is filed as functional, cell-based. An outline of the steps: as §1
Another data set deals with MDA-MB-231. The data set is described as follows: Antiproliferative activity against human MDA-MB-231 cells after 48 hrs by MTT assay. It is filed as functional, cell-based. The conditions noted are these: MDA-MB-231, 48 h. An outline of the steps: as §1
Data set [5] has as its target 72 kDa type IV collagenase (Homo sapiens, UniProt P08253). The data set is described as follows: Inhibition of recombinant human MMP2 catalytic domain (Tyr110 to Asp452 residues) preincubated for 45 mins followed by […] substrate addition by fluorescence assay. An outline of the steps: as §2
For a further data set, the system named is Thoracic aorta. The data set is described as follows: Anti-angiogenic activity against Sprague-Dawley rat thoracic aorta assessed as reduction in microvessel outgrowth arising fron aortic rings at 5 uM after 6 days by inverted microscopic method. It is filed as functional, tissue-based. The procedure, abridged: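 Thoracic aortas from 6-week-old male Sprague Dawley rats, perivascular tissue removed, cut into ~1 mm rings and embedded in Matrigel-coated wells. Rings treated with compound at 5 μM, vehicle control included, 6 days at 37 °C, 5% CO₂. Microvessel outgrowth imaged by inverted microscope; inhibition rate counted.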

Data set [6] can be described thus: Antiproliferative activity against human ES2 cells after 48 hrs by MTT assay. It is filed as functional, cell-based. The settings on record: ES-2, 48 h. The procedure, abridged:
as §1

For a further data set, the system named is K562. The data set is described as follows: Antiproliferative activity against human K562 cells after 48 hrs by MTT assay. The data set is classed as functional, cell-based. The conditions noted are these: K562, 48 h. The procedure, abridged: as §1
For a further data set, the system named is MCF7. Put plainly: Antiproliferative activity against human MCF7 cells after 48 hrs by MTT assay. It is filed as functional, cell-based. The settings on record: MCF7, 48 h. An outline of the steps:
as §1

Data set [7] relates to HeLa. Put plainly: Anticlonogenic activity against human HeLa cells treated for 24 hrs measured after 2 weeks by crystal violet staining based inverted microscopic method. It is filed as functional, cell-based. An outline of the steps:
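HeLa cells seeded at 500 per well, exposed to compound 24 h, then grown 2 weeks at 37 °C, 5% CO₂. Washed with PBS, methanol-fixed 15 min, stained 0.1% crystal violet 10 min; colonies of more than 50 cells counted under inverted microscope to give inhibition rate.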

For data set [8], the system named is HeLa. The data set is described as follows: Nitric oxide releasing activity in human HeLa cells assessed as nitrite accumulation at 100 uM after 5 hrs by Griess reagent based colorimetric assay. The data set is classed as ADME, cell-based. The procedure, abridged: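 HeLa cells (1×10⁵ per well) incubated 5 h with compound at 100 μM. Cell-free supernatant mixed 1:1 with Griess reagent for 10 min; absorbance at 540 nm; nitrite quantified against NaNO₂ standard curve.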

The subject of data set [9] is Mus musculus. The data set is described as follows: Toxicity in Kunming mouse xenografted with […] assessed as decrease in body weight at 100 mg/kg/day, ig once daily for 10 days. The conditions noted are these: in vivo, po, 240 h. The data set is classed as organism-based. An outline of the steps:
(§3)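 Female Kunming mice (20±2 g, 4–6 weeks), 10 per group, inoculated subcutaneously with H22 cells (4×10⁷/mL) on day 0. Compound 100 mg/kg/day given intragastrically once daily for 10 days; vehicle PBS with 5% DMSO. Body weight recorded before each dose; survival monitored daily.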

Data set [10] relates to HeLa. Put plainly: Antimigratory activity against human HeLa cells at 1 uM after 24 hrs using crystal violet staining by inverted microscopic based transwell chamber assay. It is filed as functional, cell-based. The procedure, abridged:
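Uncoated Transwell chambers, 8 μm pore. 5×10⁴ HeLa cells seeded in upper chamber with compound (1 μM) in RPMI1640 containing 1% FBS; 10% FBS below as chemoattractant. 24 h at 37 °C; upper-side cells removed, membrane methanol-fixed 10 min, 0.5% crystal violet stained, migrated cells counted under inverted microscope.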

The subject of data set [11] is HeLa. The data set is described as follows: Antimigratory activity against human HeLa cells assessed as reduction in wound closure at 1 uM by inverted microscopic method. The data set is classed as functional, cell-based. The settings on record: TDE = time-dependent effect. An outline of the steps:
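2×10⁵ HeLa cells per well grown to confluence; pipette tip scratch made, cells treated with 1 μM compound and allowed to migrate; wound imaged by inverted microscope at 0, 12, 24 and 48 h, wound closure quantified.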

Another data set deals with H22. Put plainly: Antitumor activity against […] xenografted in Kunming mouse assessed as increase in mouse survival rate at 100 mg/kg/day, ig once daily for 10 days relative to control. It is filed as functional. An outline of the steps: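 Female Kunming mice (20±2 g, 4–6 weeks), randomized 10 per group, were inoculated subcutaneously with H22 cells (4 × 10⁷/mL) on day 0. Dosing was intragastric, once daily for ten days, with a PBS/5% DMSO vehicle group and a positive-control group. Body weight was recorded before each dose, and survival was checked daily. Mean survival time was compared with vehicle.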

Data set [12] relates to Mus musculus. Put plainly: Toxicity in Kunming mouse xenografted with […] assessed as increase in body weight at 100 mg/kg/day, ig once daily for 10 days. It is filed as organism-based. The conditions noted are these: in vivo, po, 240 h. The procedure, abridged: as §3

Chain of 72 kDa type IV collagenase (P08253 whole entry, the tested form may be a part): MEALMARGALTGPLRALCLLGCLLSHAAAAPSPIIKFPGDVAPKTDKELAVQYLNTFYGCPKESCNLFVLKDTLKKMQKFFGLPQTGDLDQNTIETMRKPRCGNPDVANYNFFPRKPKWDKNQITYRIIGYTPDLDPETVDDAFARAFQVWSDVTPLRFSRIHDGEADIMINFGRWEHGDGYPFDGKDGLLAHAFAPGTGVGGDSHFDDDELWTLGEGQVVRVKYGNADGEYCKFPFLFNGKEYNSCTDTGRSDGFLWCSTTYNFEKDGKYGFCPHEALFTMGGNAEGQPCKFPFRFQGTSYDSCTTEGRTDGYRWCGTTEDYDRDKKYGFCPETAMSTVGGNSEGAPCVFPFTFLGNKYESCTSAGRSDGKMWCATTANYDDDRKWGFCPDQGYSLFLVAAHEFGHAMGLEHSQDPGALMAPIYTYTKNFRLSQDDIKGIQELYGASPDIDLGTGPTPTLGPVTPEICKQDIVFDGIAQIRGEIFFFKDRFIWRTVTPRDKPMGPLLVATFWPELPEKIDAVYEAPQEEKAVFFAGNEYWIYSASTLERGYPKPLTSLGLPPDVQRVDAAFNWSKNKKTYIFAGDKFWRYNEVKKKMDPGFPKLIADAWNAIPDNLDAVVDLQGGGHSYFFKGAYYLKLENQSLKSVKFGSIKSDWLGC
Chain of Matrix metalloproteinase-9 (P14780 whole entry): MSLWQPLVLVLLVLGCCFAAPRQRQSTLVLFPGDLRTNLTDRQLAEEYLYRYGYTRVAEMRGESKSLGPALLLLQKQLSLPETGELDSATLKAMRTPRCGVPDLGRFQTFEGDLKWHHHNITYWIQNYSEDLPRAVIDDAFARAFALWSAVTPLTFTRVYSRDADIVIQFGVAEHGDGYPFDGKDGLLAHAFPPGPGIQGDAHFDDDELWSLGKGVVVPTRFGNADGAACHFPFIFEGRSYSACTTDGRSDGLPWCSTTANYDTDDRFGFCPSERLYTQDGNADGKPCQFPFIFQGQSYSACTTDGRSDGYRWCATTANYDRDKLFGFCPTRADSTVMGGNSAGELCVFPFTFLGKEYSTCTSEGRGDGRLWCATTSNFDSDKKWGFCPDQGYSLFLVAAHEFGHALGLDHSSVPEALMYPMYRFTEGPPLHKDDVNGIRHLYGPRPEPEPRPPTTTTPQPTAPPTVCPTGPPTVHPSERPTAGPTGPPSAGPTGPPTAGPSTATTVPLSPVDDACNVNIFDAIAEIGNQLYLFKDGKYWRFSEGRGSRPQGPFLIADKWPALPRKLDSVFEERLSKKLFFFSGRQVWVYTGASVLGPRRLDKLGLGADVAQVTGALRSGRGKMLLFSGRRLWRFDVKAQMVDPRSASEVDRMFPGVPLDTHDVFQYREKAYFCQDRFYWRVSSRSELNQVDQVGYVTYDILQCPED

In the case of `O=C(N[C@H]1C[C@@H](C(=O)NO)N(S(=O)(=O)c2ccc(Oc3ccccc3)cc2)C1)c1cccc2no[n+]([O-])c12`, the outcome in the data set with HUVEC, with HeLa [3] and with HeLa [7] was Active. For the same compound, the IC50 worked out at 21.5 µM in the data set on A549; 0.242 µM in data set [2]; 7.24 µM with HeLa [4]; 4.19 µM with MDA-MB-231; 0.182 µM in data set [5]; 8.26 µM in data set [6]. Besides, the IC50 in the data set on K562 was determined as 4.58 µM; in the data set with MCF7 it was 13 µM. This compound registered a CC50 at 48 h in [1] of 37.2 µM. Also, in the data set on Thoracic aorta, the result was inactive. Besides, the Nitrite concentration with HeLa [8] is 27.87 µM.

Take `O=C(N[C@H]1C[C@@H](C(=O)NO)N(S(=O)(=O)c2ccc(Oc3ccccc3)cc2)C1)c1ccc2no[n+]([O-])c2c1`: the Activity entry in the data set on Mus musculus [9] is “Toxic”; in the data set on HeLa [11] it was “Tde”; in the data set on H22, 40.48%. In addition, the outcome in the data set on HUVEC, in the data set with HeLa [3], in the data set with HeLa [10], in the data set on Thoracic aorta and with HeLa [7] was Active. Also, the IC50 with A549 is 5.1 µM; in data set [2], 0.162 µM; in the data set with HeLa [4], 3.82 µM; in the data set with MDA-MB-231, 7.01 µM; in [5], 0.102 µM; in data set [6], 7.47 µM. The IC50 in the data set with K562 was determined as 3.56 µM; in the data set with MCF7, 4.19 µM. The compound also had a CC50 at 48 h in data set [1] of 32.5 µM. In the data set with HeLa [8], the Nitrite concentration was determined as 34.43 µM.

With `COc1ccc(/C=C/C(=O)N2C[C@@H](NC(=O)c3cccc4no[n+]([O-])c34)C[C@H]2C(=O)NO)cc1OC`, the result in the data set on HUVEC, in the data set on HeLa [3] and in the data set with HeLa [7] was Active. Moreover, the IC50 was 25.6 µM in the data set with A549; 0.524 µM in data set [2]; 14.1 µM in the data set on HeLa [4]; 16.5 µM with MDA-MB-231; 0.414 µM in [5]; 17.4 µM in data set [6]. Further, the IC50 in the data set on K562 worked out at 11.2 µM; in the data set on MCF7, 23.4 µM. Besides, in data set [1], the CC50 at 48 h turned out to be 42.3 µM. Also, the result in the data set on Thoracic aorta was inactive. Moreover, in the data set with HeLa [8], the Nitrite concentration amounted to 25.51 µM.

Take `COc1ccc(/C=C/C(=O)N2C[C@@H](NC(=O)c3cccnc3)C[C@H]2C(=O)NO)cc1OC`: the result in the data set on HUVEC, with HeLa [3], in the data set with HeLa [10], with Thoracic aorta, in the data set with HeLa [7] and in the data set with H22 was Active. Besides, the IC50 in the data set with A549 is 78.2 µM; in data set [2], 0.36 µM; in the data set with HeLa [4], 185 µM; in the data set on MDA-MB-231 it was > 200 µM; in data set [5], 0.266 µM; in data set [6], > 200 µM. Besides, the IC50 with K562 and in the data set with MCF7 was > 200 µM in each case. Besides, the CC50 at 48 h in data set [1] stood at 39.8 µM. Also, the Activity entry in the data set on Mus musculus [12] was “Toxic”.

Consider `COc1ccc(/C=C/C(=O)N2C[C@@H](NC(=O)c3ccc4no[n+]([O-])c4c3)C[C@H]2C(=O)NO)cc1OC`, for which the result in the data set with HUVEC, in the data set on HeLa [3], with Thoracic aorta and in the data set on HeLa [7] was Active. Further, the IC50 in the data set with A549 was 13.2 µM; in data set [2] it was 0.388 µM; in the data set with HeLa [4] it was 6.49 µM; with MDA-MB-231 it was 9.81 µM; in data set [5], 0.345 µM; in data set [6] it was 14.1 µM. The IC50 in the data set with K562 amounted to 4.61 µM; in the data set with MCF7 it was 10.7 µM. Besides, in data set [1], the midpoint of cytotoxicity, the CC50 at 48 h, lay at 36.3 µM. Besides, the Nitrite concentration in the data set on HeLa [8] was found to be 33.11 µM.
